The record followed here is ChEMBL document CHEMBL4513216, “Probing the Open Global Health Chemical Diversity Library for Multistage-Active Starting Points for Next-Generation Antimalarials” (ACS Infect Dis, 2020).

The nature of the data set: Toxicity liver stage against HepG2, at 10uM. It is filed as cell-based. Also on record: test concentration 10 uM, cell line HepG2-A16-CD81EGFP. Particulars: human, HepG2-A16-CD81EGFP cells; read-out: INHIBITION
The gist of the method:
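Uninfected HepG2-A16-CD81EGFP cells, 3 × 10^3 per well, 1536-well, plated on prespotted compound at 10 μM final, parasite-free screening media added to match infected plates; puromycin 10 μM positive, DMSO 0.5% negative; run in parallel with 48 h PbLuc assay at 37 °C, 5% CO2; viability by CellTiter-Glo luminescence, normalized to controls.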
Turning to `Cc1ccc(S(=O)(=O)NC2=NCN(CCc3cccs3)CN2)cc1`, the cytotoxicity at 10 µM stood at 4.77%.

On to `Cc1c(C(=O)N2CCNC(=O)C2)sc2nc[nH]c(=O)c12`, for which the cytotoxicity at 10 µM is 0.709%. As to `COCC1CN(Cc2ccsc2)Cc2cnn(C)c21` (stereo not given), the cytotoxicity at 10 µM came out at 5.58%. Regarding `Cc1ccc(-c2nc(C3CCN(C(=O)c4ccn(C)n4)CC3)no2)cn1`, the cytotoxicity at 10 µM was -2.81%. The same measure for `O=C(CC1COCCN1)N1CCCN(C2Cc3ccccc3C2)CC1` (stereo not given): -139%; for `CCN1CC(CN(C)c2cc(C)nc(N)n2)Oc2ccccc21` (stereo not given): 38.8%; for `CN(C)CC(=O)N1Cc2cc(N(C)C)ccc2C1c1cnco1` (stereo not given): -0.757%. In the case of `COc1c(CNC2CCOc3ccccc32)c(C)nn1C` (stereo not given) it was 4.25%; in that of `CCSc1ccc(C(C)NC(=O)CCS(C)(=O)=O)cc1` (stereo not given), 2.18%; in that of `Cn1nc(C2CCCN(Cc3ccc(F)c(F)c3)C2)c2nccnc21` (stereo not given), -2.9%. As to `NCC(c1ccccc1)N1CCc2sccc2C1` (stereo not given), the cytotoxicity at 10 µM was 1.88%.

Regarding `COC(=O)CCNC(=O)c1nnn(-c2ccccc2)c1C(F)(F)F`, the cytotoxicity at 10 µM is -4.27%. Consider `CC(O)c1cn(CC2CCN(C(=O)CN(C)C(C)C)CC2)nn1` (stereo not given), for which the cytotoxicity at 10 µM is -1.58%. In the case of `CCOc1cccc2c1OCC(C(=O)NS(=O)(=O)c1cccs1)=C2`, the cytotoxicity at 10 µM is -2.97%.

On to `CNS(=O)(=O)c1ccc(CNC(=O)N(CC(C)C)C(C)C)cc1`, for which the cytotoxicity at 10 µM came out at 4.5%. On to `Cc1ocnc1C(=O)N[C@H]1CN(CC2CCC2)C[C@@H]1C(C)C`, for which the cytotoxicity at 10 µM was -2.94%.

On to `OC(CN1CCCc2ccc(F)cc21)Cn1cccn1` (stereo not given), for which the cytotoxicity at 10 µM came out at 5.95%. In the case of `COC(CNC(=O)c1cn(C)nn1)c1ccccc1C` (stereo not given) it was -14.5%; in that of `Cc1noc(C)c1CN1CCOC2(CCCN(c3ncccn3)C2)C1` (stereo not given), 8.27%. Consider `CCN(c1ccc(C(=O)NCCCN2CCCC2)cc1)S(=O)(=O)CC`, for which the cytotoxicity at 10 µM is -3.29%. Take `Cc1ccc(F)c(C(=O)N2C[C@@H](C(=O)O)[C@H](c3ccncc3)C2)c1Cl`: the cytotoxicity at 10 µM is -2.37%. Regarding `CC(C)N(C)Cc1cncc2c1CCN(C(=O)c1cccc(C#N)c1)C2`, the cytotoxicity at 10 µM was 4.01%.

On to `COC(=O)c1ccc(CNC2CC(=O)N(Cc3cccc(F)c3)C2)cc1` (stereo not given), for which the cytotoxicity at 10 µM came to 4.43%.

With `Fc1ccc(NC2CCCN(Cc3ccncc3)C2)cc1` (stereo not given), the cytotoxicity at 10 µM was 3.58%.

Turning to `O=C(NCc1ccoc1)Nc1cc(C(F)(F)F)c[nH]c1=O`, the cytotoxicity at 10 µM was -0.779%. For the compound `CC(C)C(CNC(=O)CCn1cncn1)N1CCc2ccccc2C1` (stereo not given), the cytotoxicity at 10 µM is -162%. The same measure for `O=C(NCC1CC1)c1cc2c(s1)CCN2C(=O)c1cccnc1`: 8.07%; for `CCCN(Cc1ccccc1O)C(=O)Nc1cnn(CCOC)c1`: 23.8%. Consider `Cc1oc(-c2ccc(F)cc2)nc1CN1CCOCS1(=O)=O`, for which the cytotoxicity at 10 µM came to 4.57%. In the case of `Cc1ccc(C)c(-c2[nH]c3ccccc3c2C(=O)O)c1` it was 1.55%; in that of `CCN1C(=O)C2(CCOCC2)c2cc(NC(=O)c3csnn3)ccc21`, 0.223%.

`O=C(c1ccccn1)N1CC(S(=O)(=O)c2ccc(Cl)cc2)C1`: the cytotoxicity at 10 µM is -12%. Consider `COc1cccc(Cn2c(C3CCNCC3)cc3cccnc32)c1`, for which the cytotoxicity at 10 µM was 0.115%.

As for `CC(C)CNC(=O)CN1C=Nc2ccccc2S1(=O)=O`, the cytotoxicity at 10 µM was -2.09%. Regarding `C[C@@H](NCc1cccc(Cl)c1)c1onc(-c2ccccc2)c1C(=O)O`, the cytotoxicity at 10 µM was -4.98%. Take `Cc1csc(N2CCN(Cc3cccnc3)CC2C)n1` (stereo not given): the cytotoxicity at 10 µM was determined as 11.2%. In the case of `C=C(C)COc1cccc(CN(CC)Cc2noc(C)n2)c1` it was -12%; in that of `O=C(O)CC[C@@H]1CN(c2ncccc2F)CC[C@@H]1N1CCOCC1`, -9.11%; in that of `CCC(=O)Nc1cccc(C(=O)NCCC2=CSC3=NCCCN23)c1`, 1.93%.

On to `COCCOc1ccc(S(=O)(=O)Nc2cccnc2O)cc1C`, for which the cytotoxicity at 10 µM is 4.68%.
